According to ChEMBL document CHEMBL4346709, “Design and Optimization Leading to an Orally Active TTK Protein Kinase Inhibitor with Robust Single Agent Efficacy” (J Med Chem, 2019):

Columns and labels:
[1] = target: T1, Dual specificity protein kinase TTK (Homo sapiens, UniProt P33981); assay: Inhibition of TTK in human CAL51 cells assessed as decrease in phosphorylated KNL-1 T943 levels after 1 hr by Western blot analysis; assay type: cell-based
T1 sequence (P33981 whole entry): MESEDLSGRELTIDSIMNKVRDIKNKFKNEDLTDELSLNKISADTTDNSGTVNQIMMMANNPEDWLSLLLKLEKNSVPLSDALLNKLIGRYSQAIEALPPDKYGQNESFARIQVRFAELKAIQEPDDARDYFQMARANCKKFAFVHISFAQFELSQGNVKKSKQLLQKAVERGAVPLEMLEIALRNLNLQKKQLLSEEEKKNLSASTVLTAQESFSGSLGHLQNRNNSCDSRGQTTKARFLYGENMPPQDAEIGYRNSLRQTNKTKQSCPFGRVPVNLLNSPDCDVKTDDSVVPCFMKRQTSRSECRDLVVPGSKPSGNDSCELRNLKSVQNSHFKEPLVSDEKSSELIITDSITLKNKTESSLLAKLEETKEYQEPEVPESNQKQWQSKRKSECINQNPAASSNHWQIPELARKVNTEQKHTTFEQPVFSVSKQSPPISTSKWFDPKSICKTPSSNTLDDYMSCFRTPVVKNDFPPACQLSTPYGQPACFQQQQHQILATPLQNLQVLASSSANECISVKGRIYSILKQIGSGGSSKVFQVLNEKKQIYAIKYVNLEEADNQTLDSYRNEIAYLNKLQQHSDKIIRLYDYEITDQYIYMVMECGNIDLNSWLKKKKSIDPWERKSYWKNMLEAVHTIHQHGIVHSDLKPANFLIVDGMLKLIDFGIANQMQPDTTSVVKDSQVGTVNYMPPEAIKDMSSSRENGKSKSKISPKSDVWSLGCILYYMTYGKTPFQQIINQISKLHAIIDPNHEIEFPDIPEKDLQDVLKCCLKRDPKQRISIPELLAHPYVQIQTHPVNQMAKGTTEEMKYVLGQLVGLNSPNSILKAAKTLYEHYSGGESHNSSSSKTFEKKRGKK

[2] = target: Leucine-rich repeat serine/threonine-protein kinase 2 (Homo sapiens, UniProt Q5S007); assay: Inhibition of recombinant human GST-tagged LRRK2 catalytic domain (970 to 2527 residues) expressed in baculovirus expression system using LRRKtide as substrate measured after 1 hr by Alexa fluor-647 ADP tracer-based ADAPTA assay
[3] = target: T1, Dual specificity protein kinase TTK; assay: Inhibition of TTK autophosphorylation in human CAL51 cells by radioimmuno-precipitation assay; assay type: cell-based
Homo sapiens [4] = species: Homo sapiens; assay: Selectivity ratio of IC50 for recombinant human full length His-tagged JNK2 expressed in baculovirus expression system to IC50 for inhibition of Kinase Tracer 236 binding to recombinant human full-length GST-tagged TTk expressed in baculovirus expression system
Homo sapiens [5] = species: Homo sapiens; assay: Selectivity ratio of IC50 for recombinant human GST-tagged LRRK2 catalytic domain (970 to 2527 residues) expressed in baculovirus expression system to IC50 for inhibition of Kinase Tracer 236 binding to recombinant human full-length GST-tagged TTk expressed in baculovirus expression system
[6] = Cmax in CB17 SCID mouse at 30 mg/kg, po; assay type: ADME, organism-based; design: dose 30 mg/kg, route oral; settings: in vivo
Outline: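 Oral PK in SCID mice at 30 mg/kg. Compound is formulated either in CMCT (0.5% CMC/0.25% tween-80) or in 5% TPGS, 10% captisol, 50 mM citrate buffer, depending on compound. Cmax and AUC are measured.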

CAL-51 = assay: Antitumor activity against human CAL51 cells xenografted in po dosed CB17 SCID mouse assessed as tumor growth inhibition administered every seven days for 16 days and measured twice per week up to 31 days by caliper method; assay type: functional, organism-based
Outline: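 Female CB17 SCID mice, 6-8 weeks old, inoculated subcutaneously with 2×10^6 CAL-51 cells. Oral dosing once weekly (QW) at 30-120 mg/kg, or 30 mg/kg BID QW, for 16 days, against vehicle control. Tumour long and short axes measured twice weekly by digital caliper; volume = width² × length/2. Values are TGI; data are mean ± SEM.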

[7] = Oral bioavailability in CB17 SCID mouse at 30 mg/kg; assay type: ADME, organism-based; settings: in vivo
[8] = target: Mitogen-activated protein kinase 9 (Homo sapiens, UniProt P45984); assay: Inhibition of recombinant human full length His-tagged JNK2 expressed in baculovirus expression system by Z'-LYTE assay
[9] = target: Dual specificity protein kinase CLK2 (Homo sapiens, UniProt P49760); assay: Inhibition of recombinant human GST-tagged CLK2 catalytic domain (137 to 498 residues) expressed in baculovirus expression system at 3 uM by Z'-LYTE assay relative to control
Outline: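 Kinase selectivity panel: single-point assessment at 3 µM, n=1.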

[10] = AUC in rat at 10 mg/kg, po; assay type: ADME, organism-based; settings: in vivo
Outline: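 Rat oral PK at 10 mg/kg. Compound is given as a solution in CMCT (0.5% CMC/0.25% tween-80) or formulated in 5% TPGS, 10% captisol, 50 mM citrate buffer. Cmax and AUC are recorded.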

[11] = Toxicity in CB17 SCID mouse xenografted with human CAL51 cells assessed as loss of body weight at 30 mg/kg, po […] for 16 days and measured up to 31 days; assay type: organism-based; settings: in vivo
Outline: (§1)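 Female CB17 SCID mice bearing subcutaneous CAL-51 xenografts (2×10^6 cells). Oral dosing once weekly at 30-120 mg/kg, or 30 mg/kg BID once weekly, for 16 days. Body weight loss tracked alongside tumour measurements, against vehicle.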

[12] = target: T2, Dual specificity tyrosine-phosphorylation-regulated kinase 3 (Homo sapiens, UniProt O43781); assay: Inhibition of recombinant human full length GST-tagged DYRK3 expressed in baculovirus expression system by Z'-LYTE assay
T2 sequence (O43781 whole entry): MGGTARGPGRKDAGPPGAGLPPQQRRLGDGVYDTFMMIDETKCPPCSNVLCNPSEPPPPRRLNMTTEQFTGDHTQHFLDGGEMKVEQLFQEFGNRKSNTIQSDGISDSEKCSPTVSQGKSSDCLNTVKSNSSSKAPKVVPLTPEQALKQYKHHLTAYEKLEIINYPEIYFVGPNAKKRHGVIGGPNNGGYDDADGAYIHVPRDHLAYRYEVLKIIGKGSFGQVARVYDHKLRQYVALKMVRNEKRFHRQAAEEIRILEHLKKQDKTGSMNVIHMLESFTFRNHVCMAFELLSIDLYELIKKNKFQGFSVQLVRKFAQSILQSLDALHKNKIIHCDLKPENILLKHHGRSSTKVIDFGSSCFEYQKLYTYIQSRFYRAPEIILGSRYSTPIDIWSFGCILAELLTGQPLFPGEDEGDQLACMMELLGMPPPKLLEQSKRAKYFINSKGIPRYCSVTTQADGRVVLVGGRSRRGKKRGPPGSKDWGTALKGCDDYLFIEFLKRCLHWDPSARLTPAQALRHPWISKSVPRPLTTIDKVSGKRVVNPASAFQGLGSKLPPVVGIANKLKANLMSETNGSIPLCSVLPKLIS

[13] = Toxicity in CB17 SCID mouse xenografted with human CAL51 cells assessed as loss of body weight at 30 to 120 mg/kg, po administered every seven days for 16 days and measured up to 31 days; assay type: organism-based; settings: in vivo; outline: as §1

Chain of Leucine-rich repeat serine/threonine-protein kinase 2 (Q5S007 whole entry, the tested form may be a part): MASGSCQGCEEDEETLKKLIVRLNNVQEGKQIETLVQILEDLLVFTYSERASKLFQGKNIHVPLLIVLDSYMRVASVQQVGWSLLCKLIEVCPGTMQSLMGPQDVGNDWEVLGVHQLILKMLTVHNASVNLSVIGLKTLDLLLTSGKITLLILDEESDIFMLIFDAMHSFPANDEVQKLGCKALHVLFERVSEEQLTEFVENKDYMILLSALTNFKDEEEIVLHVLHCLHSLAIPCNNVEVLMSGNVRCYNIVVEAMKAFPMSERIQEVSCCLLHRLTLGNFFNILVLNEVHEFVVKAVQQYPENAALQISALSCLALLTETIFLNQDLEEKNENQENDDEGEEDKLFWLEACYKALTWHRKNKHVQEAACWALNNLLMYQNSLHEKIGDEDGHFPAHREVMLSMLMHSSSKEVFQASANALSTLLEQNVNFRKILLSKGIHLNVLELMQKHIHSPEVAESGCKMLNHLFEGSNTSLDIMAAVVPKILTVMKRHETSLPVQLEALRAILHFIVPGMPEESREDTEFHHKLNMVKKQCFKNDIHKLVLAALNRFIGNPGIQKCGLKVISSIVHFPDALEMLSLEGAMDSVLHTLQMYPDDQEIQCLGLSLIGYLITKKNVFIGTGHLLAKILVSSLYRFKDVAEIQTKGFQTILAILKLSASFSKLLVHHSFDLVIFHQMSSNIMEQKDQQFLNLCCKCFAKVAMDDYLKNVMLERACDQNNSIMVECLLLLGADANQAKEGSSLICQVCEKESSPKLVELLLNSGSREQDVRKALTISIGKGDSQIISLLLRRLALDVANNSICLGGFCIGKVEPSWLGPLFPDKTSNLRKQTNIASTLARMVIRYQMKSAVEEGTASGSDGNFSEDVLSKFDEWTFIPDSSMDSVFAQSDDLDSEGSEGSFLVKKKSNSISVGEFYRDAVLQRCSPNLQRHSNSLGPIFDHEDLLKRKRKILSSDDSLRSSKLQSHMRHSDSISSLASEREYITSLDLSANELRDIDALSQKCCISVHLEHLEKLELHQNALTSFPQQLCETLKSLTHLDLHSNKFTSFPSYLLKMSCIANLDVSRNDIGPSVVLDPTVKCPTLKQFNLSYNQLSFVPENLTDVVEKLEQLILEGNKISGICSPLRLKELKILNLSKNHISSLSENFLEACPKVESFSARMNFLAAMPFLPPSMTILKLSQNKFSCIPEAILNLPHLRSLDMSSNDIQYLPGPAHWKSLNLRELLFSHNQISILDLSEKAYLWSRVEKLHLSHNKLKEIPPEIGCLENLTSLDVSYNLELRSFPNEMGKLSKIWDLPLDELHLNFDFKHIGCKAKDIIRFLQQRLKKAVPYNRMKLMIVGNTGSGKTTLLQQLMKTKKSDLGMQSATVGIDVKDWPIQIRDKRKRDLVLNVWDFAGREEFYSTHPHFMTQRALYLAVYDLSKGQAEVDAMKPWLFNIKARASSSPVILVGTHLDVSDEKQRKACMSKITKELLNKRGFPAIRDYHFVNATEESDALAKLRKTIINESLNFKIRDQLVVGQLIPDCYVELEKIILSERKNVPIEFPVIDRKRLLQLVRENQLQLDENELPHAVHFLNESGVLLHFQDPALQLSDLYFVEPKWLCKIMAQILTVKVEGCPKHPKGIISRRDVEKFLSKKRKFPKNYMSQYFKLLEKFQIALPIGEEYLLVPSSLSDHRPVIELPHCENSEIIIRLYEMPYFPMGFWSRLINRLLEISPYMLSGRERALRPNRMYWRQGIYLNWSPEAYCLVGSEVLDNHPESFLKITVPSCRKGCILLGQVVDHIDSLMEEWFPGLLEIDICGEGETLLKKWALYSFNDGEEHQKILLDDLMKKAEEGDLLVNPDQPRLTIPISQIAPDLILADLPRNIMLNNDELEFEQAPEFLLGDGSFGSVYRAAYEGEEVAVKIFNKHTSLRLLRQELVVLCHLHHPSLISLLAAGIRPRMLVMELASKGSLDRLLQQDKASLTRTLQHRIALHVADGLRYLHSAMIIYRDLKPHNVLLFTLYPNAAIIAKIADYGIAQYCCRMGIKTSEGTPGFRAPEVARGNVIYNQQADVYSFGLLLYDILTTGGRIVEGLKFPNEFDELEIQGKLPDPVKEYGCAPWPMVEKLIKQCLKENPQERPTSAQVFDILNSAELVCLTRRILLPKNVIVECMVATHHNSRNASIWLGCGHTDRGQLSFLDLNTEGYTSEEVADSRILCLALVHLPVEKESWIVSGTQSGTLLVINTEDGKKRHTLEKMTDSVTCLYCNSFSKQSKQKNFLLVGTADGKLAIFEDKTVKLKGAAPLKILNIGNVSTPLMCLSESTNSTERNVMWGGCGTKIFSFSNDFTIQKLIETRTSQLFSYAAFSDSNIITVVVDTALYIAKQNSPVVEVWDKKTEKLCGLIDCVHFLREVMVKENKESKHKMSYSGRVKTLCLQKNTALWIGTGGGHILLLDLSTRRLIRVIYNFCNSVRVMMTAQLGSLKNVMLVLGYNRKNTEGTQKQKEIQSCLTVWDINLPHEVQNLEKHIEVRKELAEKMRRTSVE
Chain of Mitogen-activated protein kinase 9 (P45984 whole entry, the tested form may be a part): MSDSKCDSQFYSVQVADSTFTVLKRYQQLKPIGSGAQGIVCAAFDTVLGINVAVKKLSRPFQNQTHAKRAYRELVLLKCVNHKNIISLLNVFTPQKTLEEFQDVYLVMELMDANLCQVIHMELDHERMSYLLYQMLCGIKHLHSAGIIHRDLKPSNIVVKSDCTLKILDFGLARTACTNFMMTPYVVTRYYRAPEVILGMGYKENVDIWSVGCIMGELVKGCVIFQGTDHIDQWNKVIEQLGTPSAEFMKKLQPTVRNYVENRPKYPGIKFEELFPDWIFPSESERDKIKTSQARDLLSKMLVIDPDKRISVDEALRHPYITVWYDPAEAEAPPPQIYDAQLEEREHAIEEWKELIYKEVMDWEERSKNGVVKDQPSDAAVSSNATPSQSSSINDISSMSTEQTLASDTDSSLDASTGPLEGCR
Chain of Dual specificity protein kinase CLK2 (P49760 whole entry, looked up, the tested form may be a part): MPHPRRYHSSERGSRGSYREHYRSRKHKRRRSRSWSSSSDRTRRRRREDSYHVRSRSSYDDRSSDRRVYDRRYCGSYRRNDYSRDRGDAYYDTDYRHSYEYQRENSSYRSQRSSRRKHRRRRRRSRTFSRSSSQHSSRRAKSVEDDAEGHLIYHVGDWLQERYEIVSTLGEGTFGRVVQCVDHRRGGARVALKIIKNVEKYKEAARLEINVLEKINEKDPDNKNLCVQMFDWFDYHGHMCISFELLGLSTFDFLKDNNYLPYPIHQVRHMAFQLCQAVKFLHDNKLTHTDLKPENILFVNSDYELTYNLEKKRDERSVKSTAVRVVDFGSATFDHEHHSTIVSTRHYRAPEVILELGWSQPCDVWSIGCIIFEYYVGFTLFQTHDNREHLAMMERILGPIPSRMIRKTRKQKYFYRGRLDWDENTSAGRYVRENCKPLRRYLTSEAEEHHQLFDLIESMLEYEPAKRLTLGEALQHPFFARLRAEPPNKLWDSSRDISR

Question: Which IC50 [1] does the source give for `C[C@@H](Oc1cc(C(=O)N(C)C)ccc1Nc1nc(O[C@H]2CC[C@@](C)(O)CC2)c2c(Cl)c[nH]c2n1)C(F)(F)F` here?
Answer: 30 nM

Question: What about the IC50 [2] of the same compound?
Answer: 0.001 nM

Question: And the IC50 [3]?
Answer: 9 nM

Question: And the Ratio IC50 (Homo sapiens [4])?
Answer: < 100

Question: What about the Ratio IC50 (Homo sapiens [5]) of the same compound?
Answer: < 100

Question: And the Cmax [6]?
Answer: 5.2 µM

Question: What about the TGI (CAL-51) of the same compound?
Answer: Dose-dependent effect

Question: What about the bioavailability [7] of the same compound?
Answer: 60%

Question: What about the IC50 [8] of the same compound?
Answer: 0.059 nM

Question: And the inhibition [9]?
Answer: > 80%

Question: What about the AUC [10] of the same compound?
Answer: 26 to 26.3 µM·h

Question: What about the Activity [11] of the same compound?
Answer: Non-Toxic

Question: What about the IC50 [12] of the same compound?
Answer: 0.104 nM

Question: And the Activity [13]?
Answer: Non-Toxic
